In PMC8504818 (Clinical and Translational Science, 2021):
Entries after “also recorded” stand apart in the source; their conditions may differ. Where two headings read alike, the source gives them in different places. Marks after values point to notes of the source that are not given here.

Key:
[1] = Study 1; assay type: in vivo, human; conditions: for Intracellular islatravir‐TP AUC0–168 h / Intracellular islatravir‐TP AUC0–∞ / Intracellular islatravir‐TP C168 h / Intracellular islatravir‐TP Cmax: PBMC, LS geometric mean (95% CI)
How it was run: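 PBMCs from healthy adults were collected up to ~336 h after single oral doses, fasted or after a high-fat meal (30 mg). Cells were lysed in methanol-containing solvent, protein-precipitated, and triphosphate was measured by ion-exchange LC-MS/MS (LLOQ 0.50 ng/ml; range 0.50–200.00 ng/ml). Concentrations were carryover-corrected when predose exceeded 5% of Cmax. Results are LS geometric means (95% CI) from a log-scale mixed model; fed/fasted ratios have 90% CI.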

[2] = assay type: in vivo, human; conditions: for Tmax: human, PBMCs, oral
How it was run: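 Healthy adults took weekly oral capsules (10, 30, 100 mg) for 3 weeks. PBMCs were collected up to ~336 h after the last dose and triphosphate was quantified by ion-exchange LC-MS/MS (LLOQ 0.50 ng/ml). Tmax is observed. […] LS means are given with 95% CI.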

[3] = cited from earlier work
[4] = Study 1; assay type: in vivo, human
How it was run: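 Fasted single oral-suspension doses, with 30 mg also given after a high-fat breakfast (55.6 g fat, 55 g carbohydrate, 31.1 g protein), 6 active and 2 placebo per panel. Plasma was sampled predose to ~96 h and analysed by protein precipitation and reversed-phase LC-MS/MS (LLOQ 1.00 ng/ml; range 1.00–1000.00 ng/ml). Log-transformed values went into a mixed model (treatment fixed, subject random), giving a fed/fasted geometric mean ratio with 90% CI.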

[5] = Study 2; assay type: in vivo, human; conditions: for Accumulation ratio: week 3 / week 1, plasma islatravir AUC0–168 h / Accumulation ratio: week 3 / week 1, plasma islatravir Cmax: LS mean difference (90% CI); for AUC(0-t): Plasma islatravir AUC0–168 h; for AUC(0-t) / Cmax: LS mean (95% CI); for Cmax: Plasma islatravir Cmax
How it was run: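 Capsules of 10, 30 or 100 mg were given once weekly for 3 weeks, fasted (6 active, 2 placebo per panel). Plasma was sampled predose to ~168 h after dosing and measured by reversed-phase LC-MS/MS after protein precipitation (LLOQ 1.00 ng/ml). […] Week 3/week 1 ratios are back-transformed with 90% CI.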

[6] = Study 1; assay type: in vivo, human; remark: listed apart in the source
How it was run: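 Double-blind, randomized, alternating-panel single-dose design: 3 panels of 8 (6 active, 2 placebo) received an oral suspension or the vehicle as placebo. Assessments were vital signs, 12-lead ECGs, and hematology and blood chemistry at prespecified times. Adverse events were recorded from consent through 21 days after treatment ended. Placebo recipients were pooled. Participants were adults 18–60 y, BMI ≤32 kg/m2, men or women of nonchildbearing potential.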

[7] = Study 2 safety and tolerability; assay type: in vivo, human
How it was run: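 Double-blind, randomized, serial-panel multiple-dose design: 3 panels of 8 (6 active, 2 placebo) took capsules once weekly for 3 weeks, at least 10 days between panels. Assessments were vital signs, 12-lead ECGs, and hematology and blood chemistry at prespecified times. Adverse events were monitored from consent through 21 days after the last dose. Placebo data were pooled. Participants were adults 18–60 y, BMI ≤32 kg/m2, without HIV.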

[8] = system: SIV; conditions: once‐weekly oral islatravir; cited from earlier work
[9] = system: SIV; conditions: weekly oral islatravir; cited from earlier work
[10] = system: HIV‐1; conditions: cited from earlier work
[11] = Study 2, 10 mg once weekly, Week 1, LS mean (95% CI)
[12] = Study 2, 10 mg once weekly, Week 3, LS mean (95% CI)
[13] = Study 2, 30 mg once weekly, Week 1, LS mean (95% CI)
[14] = Study 2, 30 mg once weekly, Week 3, LS mean (95% CI)
[15] = Study 2, 100 mg once weekly, Week 1, LS mean (95% CI)
[16] = Study 2, 100 mg once weekly, Week 3, LS mean (95% CI)
[17] = human, plasma, oral, 100 mg, Study 2, 100 mg once weekly, Week 1
[18] = human, plasma, oral, 100 mg, Study 2, 100 mg once weekly, Week 3
[19] = up to 100 mg once weekly for 3 weeks

C#C[C@]1(COP(=O)(O)OP(=O)(O)OP(=O)(O)O)O[C@@H](n2cnc3c(N)nc(F)nc32)C[C@@H]1O [islatravir‐TP, 4'‐Ethynyl‐2‐fluoro‐2'‐deoxyadenosine triphosphate]
effect of food on islatravir‐TP AUC, Cmax, and C168 ([1]; 30 mg with a high‐fat meal): largely unchanged; also recorded: did not affect | posterior probability that the true mean intracellular islatravir‐TP C168 h is greater than 0.53 pmol/10^6 cells ([1]; doses of 15 mg and above): greater than 99% | Intracellular islatravir‐TP AUC0–168 h ([1]; single oral 5 mg fasted): 91.6 (73.5–114) h*pmol/10^6cells | Intracellular islatravir‐TP AUC0–∞ ([1]; single oral 5 mg fasted): 162 (120–217) h*pmol/10^6cells | Intracellular islatravir‐TP C168 h ([1]; single oral 5 mg fasted): 0.29 (0.19–0.45) pmol/10^6 cells | Intracellular islatravir‐TP Cmax ([1]; single oral 5 mg fasted): 1.06 (0.83–1.37) pmol/10^6cells | Intracellular islatravir‐TP AUC0–168 h ([1]; single oral 15 mg fasted): 341 (274–425) h*pmol/10^6cells | Intracellular islatravir‐TP AUC0–∞ ([1]; single oral 15 mg fasted): 670 (499–900) h*pmol/10^6cells | Intracellular islatravir‐TP C168 h ([1]; single oral 15 mg fasted): 1.24 (0.80–1.92) pmol/10^6 cells | Intracellular islatravir‐TP Cmax ([1]; single oral 15 mg fasted): 3.65 (2.85–4.69) pmol/10^6cells | Intracellular islatravir‐TP AUC0–168 h ([1]; single oral 30 mg fasted): 871 (700–1080) h*pmol/10^6cells | Intracellular islatravir‐TP AUC0–∞ ([1]; single oral 30 mg fasted): 1420 (1060–1900) h*pmol/10^6cells | Intracellular islatravir‐TP C168 h ([1]; single oral 30 mg fasted): 2.76 (1.78–4.29) pmol/10^6 cells | Intracellular islatravir‐TP Cmax ([1]; single oral 30 mg fasted): 8.21 (6.39–10.50) pmol/10^6cells | Intracellular islatravir‐TP Cmax ([1]; single oral 30 mg fed): 7.85 (6.11–10.1) pmol/10^6cells | Intracellular islatravir‐TP AUC0–∞ ([1]; single oral 30 mg fed, N = 4): 1370 (975–1920) ^g h*pmol/10^6cells | Intracellular islatravir‐TP AUC0–168 h ([1]; single oral 30 mg fed, N = 5): 660 (520–838) ^f h*pmol/10^6cells | Intracellular islatravir‐TP C168 h ([1]; single oral 30 mg fed, N = 5): 2.71 (1.67–4.40) ^f pmol/10^6 cells | Intracellular islatravir‐TP AUC0–168 h ([1]; single oral 100 mg fasted): 1260 (1010–1560) h*pmol/10^6cells | Intracellular islatravir‐TP AUC0–∞ ([1]; single oral 100 mg fasted): 2480 (1850–3330) h*pmol/10^6cells | Intracellular islatravir‐TP C168 h ([1]; single oral 100 mg fasted): 4.79 (3.09–7.43) pmol/10^6 cells | Intracellular islatravir‐TP Cmax ([1]; single oral 100 mg fasted): 13.8 (10.7–17.7) pmol/10^6cells | Intracellular islatravir‐TP AUC0–168 h ([1]; single oral 200 mg fasted): 3100 (2490–3860) h*pmol/10^6cells | Intracellular islatravir‐TP AUC0–∞ ([1]; single oral 200 mg fasted): 5180 (3850–6960) h*pmol/10^6cells | Intracellular islatravir‐TP C168 h ([1]; single oral 200 mg fasted): 7.73 (4.98–12.0) pmol/10^6 cells | Intracellular islatravir‐TP Cmax ([1]; single oral 200 mg fasted): 38.4 (29.9–49.3) pmol/10^6cells | Intracellular islatravir‐TP AUC0–168 h ([1]; single oral 400 mg fasted): 5300 (4260–6580) h*pmol/10^6cells | Intracellular islatravir‐TP AUC0–∞ ([1]; single oral 400 mg fasted): 9320 (6950–12500) h*pmol/10^6cells | Intracellular islatravir‐TP C168 h ([1]; single oral 400 mg fasted): 18.3 (11.8–28.4) pmol/10^6 cells | Intracellular islatravir‐TP Cmax ([1]; single oral 400 mg fasted): 63.6 (49.6–81.6) pmol/10^6cells | Islatravir‐TP AUC0–168 h [2, 11]: 341 (256, 454) h*pmol/10^6 cells | Islatravir‐TP Cmax [2, 11]: 3.79 (2.68, 5.34) pmol/10^6 cells | Islatravir‐TP AUC0–168 h [2, 12]: 476 (357, 634) h*pmol/10^6 cells | Islatravir‐TP Cmax [2, 12]: 6.38 (4.52, 9.00) pmol/10^6 cells | Islatravir‐TP AUC0–168 h [2, 13]: 1160 (872, 1550) h*pmol/10^6 cells | Islatravir‐TP Cmax [2, 13]: 13.2 (9.34, 18.6) pmol/10^6 cells | Islatravir‐TP AUC0–168 h [2, 14]: 1570 (1180, 2100) h*pmol/10^6 cells | Islatravir‐TP Cmax [2, 14]: 19.6 (13.9, 27.7) pmol/10^6 cells | Islatravir‐TP AUC0–168 h [2, 15]: 3150 (2370, 4200) h*pmol/10^6 cells | Islatravir‐TP C168 [2, 15]: 13.5 (10.4, 17.6) pmol/10^6 cells | Islatravir‐TP Cmax [2, 15]: 31.3 (22.2, 44.2) pmol/10^6 cells | Islatravir‐TP AUC0–168 h [2, 16]: 4740 (3560, 6320) h*pmol/10^6 cells | Islatravir‐TP Cmax [2, 16]: 46.7 (33.1, 65.9) pmol/10^6 cells | islatravir‐TP C168 h versus pharmacokinetic target ([2]; Study 2, after the first weekly dose at all dose levels, posterior probability calculation): > 0.53 pmol/10^6 cells | accumulation of intracellular islatravir‐TP ([2]; Study 2, multiple weekly doses of 30 and 100 mg): modest degree of accumulation | accumulation of intracellular islatravir‐TP ([2]; Study 2, multiple weekly doses of 30 and 100 mg, listed as islatravir‐triphosphate): modest degree | accumulation of intracellular islatravir‐TP ([2]; Study 2, weekly administration): ~1.5 fold | Tmax ([2]; 10 mg): 48 h | Tmax ([2]; 30 mg): 9 h | Tmax ([2]; 100 mg): 18 h | intracellular persistence of islatravir‐TP ([3]; preclinically): > 72 h

C#C[C@]1(CO)O[C@@H](n2cnc3c(N)nc(F)nc32)C[C@@H]1O [islatravir, 4'‐Ethynyl‐2‐fluoro‐2'‐deoxyadenosine]
decrease in plasma islatravir Cmax with a high‐fat meal ([4]; 30 mg fed vs fasted): 49% | increase in plasma islatravir AUC0–∞ with a high‐fat meal ([4]; 30 mg fed vs fasted): 10% | food effect on pharmacokinetics ([4]; 30 mg with a high‐fat meal): no meaningful food effect | Tmax ([4]; human, plasma, po, median time to maximum plasma concentration (Tmax), fasted state, single oral doses): 0.5 h | Accumulation ratio: week 3 / week 1, plasma islatravir AUC0–168 h ([5]; Study 2, 10 mg once weekly): 1.22 (1.08, 1.36) h*μmol/L | Accumulation ratio: week 3 / week 1, plasma islatravir Cmax ([5]; Study 2, 10 mg once weekly): 1.25 (0.82, 1.92) nmol/L | Accumulation ratio: week 3 / week 1, plasma islatravir AUC0–168 h ([5]; Study 2, 30 mg once weekly): 1.22 (1.09, 1.37) h*μmol/L | Accumulation ratio: week 3 / week 1, plasma islatravir Cmax ([5]; Study 2, 30 mg once weekly): 0.99 (0.64, 1.51) nmol/L | Accumulation ratio: week 3 / week 1, plasma islatravir AUC0–168 h ([5]; Study 2, 100 mg once weekly): 1.25 (1.11, 1.40) h*μmol/L | Accumulation ratio: week 3 / week 1, plasma islatravir Cmax ([5]; Study 2, 100 mg once weekly): 1.26 (0.82, 1.93) nmol/L | accumulation of islatravir in plasma ([5]; Study 2, once‐weekly dosing for 3 weeks): little to no accumulation; also recorded: minimal accumulation | concentration at 48 h ([5]; human, plasma, oral, 10 mg): < 1 ng/mL | concentration at 96 h ([5]; human, plasma, oral, 10 mg): < 1 ng/mL | half-life ([5]; human, plasma, oral, 10 mg): 16.5 h | half-life ([5]; human, plasma, oral, 30 mg): 74.2 h | half-life ([5]; human, plasma, oral, 100 mg): 87.1 h | AUC(0-t) [5, 17]: 9.62 µM·h | AUC(0-t) [5, 18]: 12 µM·h | Cmax [5, 17]: 1470 nM | Cmax [5, 18]: 1850 nM | adverse events considered related to islatravir [6]: none | changes in clinical laboratory values, vital signs, or ECG safety parameter values [6]: No clinically meaningful relationships | intensity of adverse events [6]: mild to moderate | total nonserious adverse events [6]: 30 | serious adverse events ([6]; single doses up to 400 mg): no serious adverse events | tolerability ([6]; single oral doses up to 400 mg): generally well‐tolerated | changes in clinical laboratory values, vital signs, or ECG safety parameter values [7]: No clinically meaningful relationships | intensity of adverse events [7]: mild to moderate | total nonserious adverse events [7]: 12 | serious adverse events [7, 19]: no serious adverse events | tolerability [7, 19]: generally well‐tolerated | time of peak plasma concentrations postdose ([3]; rhesus macaque, enteral administration): ~ 90 min | duration of declines in SIV RNA [8]: at least 7 days | protection from infection [9]: protected | tolerability ([10]; phase 1b single dose): generally well‐tolerated | suppression of HIV‐1 RNA ([10]; single oral doses as low as 0.5 mg, day 7): greater than 1.0 log
